Activity and EC50 data for 13 compounds are collected here from ChEMBL document CHEMBL1152253, “Inhibition of the CRM1-mediated nucleocytoplasmic transport by N-azolylacrylates: structure-activity relationship and mechanism of action” (Bioorg Med Chem, 2008).

Data set [1] addresses Exportin-1 (Homo sapiens) (UniProt O14980). Nature of the data set: Inhibition of CRM1-mediated nucleocytoplasmic transport of HIV1 RevM5 mutant in human HeLa cells assessed as HIV1 RevM5-GFP nuclear localization at 10 ug/ml after 2 hrs by fluorescence microscopy. The format is cell-based. The procedure, abridged: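 HeLa cells, grown in DMEM with 10% heat-inactivated FCS, 2 mM L-glutamine, 0.1% bicarbonate and gentamicin, were plated on glass-bottom dishes and transfected to express RevM5-GFP. RevM5-GFP is a Rev mutant that stays cytoplasmic but can still enter the nucleus. Compound was added, and after 2 h cellular RevM5-GFP distribution, nuclear versus cytoplasmic, was read by fluorescence microscopy with DIC images.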

Data set [2] relates to HeLa. Nature of the data set: Inhibition of Rev-BFP/CRM1-EYFP interaction in human HeLa cells assessed as Rev-BFP/CRM1-EYFP nuclear colocalization at 10 ug/mL after 120 mins by fluorescence microscopy. The format is cell-based. The procedure, abridged: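 HeLa cells on glass-bottom dishes, about 50% confluent, were co-transfected with Rev-BFP and CRM1-EYFP. One day later cells were washed with PBS and treated with compound in complete DMEM. Nucleolar co-localization of CRM1-EYFP with Rev was examined by live confocal microscopy at 30, 120 and 180 min and 24 h.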

Data set [3] concerns the target Exportin-1 (Homo sapiens) (UniProt O14980). Nature of the data set: Inhibition of CRM1-mediated nucleocytoplasmic transport of RevM5 mutant in HEK293 cells assessed as RevM5-GFP nuclear localization at 0.08 ug/ml after 2 hrs by fluorescence microscopy. The format is cell-based. The procedure, abridged: (§1)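 HEK 293T cells in 96-well trays were transfected with pRevM5-GFP by calcium phosphate, and compound was added one day later. RevM5-GFP distribution was scored by fluorescence microscopy 2 h after addition. Mainly nuclear localization was scored positive; cytoplasmic localization was scored negative.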

Data set [4] is described as follows: Cytotoxicity against HIV1 3B infected human OM10.1 cells at 20 ug/mL after 48 hrs by MTT assay. The data set is classed as cell-based. In a few lines:
(§2)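 Cytotoxicity was read by MTT viability staining on the same TNF-α-stimulated (1 ng/ml), twice-washed HIV-1(IIIB) chronically infected OM10.1 cultures (120,000 cells/well). Compound was present throughout the 48 h incubation at 37 °C.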

Data set [5] concerns the target Exportin-1 (Homo sapiens) (UniProt O14980). Description: Inhibition of CRM1-mediated nucleocytoplasmic transport of RevM5 mutant in HEK293 cells assessed as RevM5-GFP nuclear localization at 10 ug/ml after 2 hrs by fluorescence microscopy. The format is cell-based. The procedure, abridged:
as §1

Data set [6] concerns Human immunodeficiency virus 1. Description: Antiviral activity against HIV1 NL4-3 infected in HEK293T cells assessed as inhibition of virion-associated p24 antigen production after 24 hrs by ELISA. The format is functional, organism-based. The settings on record: for EC50: Human immunodeficiency virus 1, NL4-3, HEK-293T; for Activity: HEK-293T. The procedure, abridged:
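HEK 293T cells in DMEM with 10% heat-inactivated FCS were transfected with the HIV-1 molecular clone NL4-3 by calcium phosphate. Compounds were added at a range of concentrations. Virus-associated p24 antigen in the supernatant was measured by ELISA 24 h after compound addition.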
A general note: In an ELISA, binding on a coated surface is turned into a signal by an enzyme label.

The target in data set [7] is Exportin-1 (Homo sapiens) (UniProt O14980). Description: Inhibition of CRM1-mediated nucleocytoplasmic transport of RevM5 mutant in HEK293 cells assessed as RevM5-GFP nuclear localization at 2 ug/ml after 2 hrs by fluorescence microscopy. The format is cell-based. In a few lines: as §1
The nature of data set [8]: Cytotoxicity against HIV1 3B infected human OM10.1 cells at 10 ug/mL after 48 hrs by MTT assay. The data set is classed as cell-based. In a few lines: as §2
In data set [9] the test system is Human immunodeficiency virus 1. Nature of the data set: Antiviral activity against HIV1 3B infected in human OM10.1 cells assessed as inhibition of TNF-alpha-induced viral p24 production at 5 ug/mL after 48 hrs by ELISA. Also on record: scale not given: the % may be the effect or the level left. The data set is classed as functional. In a few lines: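 OM10.1 cells chronically infected with HIV-1(IIIB), grown in RPMI 1640 with 10% FCS, were washed twice to remove cell-free virus and seeded at 120,000 cells/well with compound. Cultures were stimulated with 1 ng/ml TNF-α and incubated 48 h at 37 °C. Supernatant p24 was measured by ELISA.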

For data set [10], the system named is HeLa. Nature of the data set: Inhibition of Rev-BFP/CRM1Cys528Ser-EYFP mutant interaction in human HeLa cells assessed as Rev-BFP/CRM1Cys528Ser-EYFP nuclear colocalization at 10 ug/mL after 2 hrs by fluorescence microscopy. The format is cell-based. In a few lines:
(§3)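 HeLa cells were co-transfected with Rev-BFP and the EYFP-CRM1 Cys528 mutant. One day after transfection they were washed with PBS and treated with compound in complete DMEM. Co-localization was followed by live-cell confocal microscopy at 30, 120 and 180 min and 24 h.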

Data set [11] concerns the target Exportin-1 (Homo sapiens) (UniProt O14980). Description: Inhibition of CRM1-mediated nucleocytoplasmic transport of RevM5 mutant in HEK293 cells assessed as RevM5-GFP nuclear localization at 0.4 ug/ml after 2 hrs by fluorescence microscopy. The data set is classed as cell-based. The procedure, abridged:
as §1

In data set [12] the test system is HeLa. Description: Inhibition of Rev-BFP/CRM1Cys528Ser-EYFP mutant interaction in human HeLa cells assessed as Rev-BFP/CRM1Cys528Ser-EYFP nuclear colocalization after 2 hrs by fluorescence microscopy. The format is cell-based. The procedure, abridged: as §3
The subject of data set [13] is HeLa. Nature of the data set: Inhibition of Rev-BFP/CRM1-EYFP interaction in human HeLa cells assessed as Rev-BFP/CRM1-EYFP nuclear colocalization by fluorescence microscopy. The format is cell-based. In a few lines: (§4)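 HeLa cells were co-transfected with Rev-BFP and CRM1-EYFP constructs (wild type or Cys528 mutant). One day later cells were PBS-washed and treated with compound in complete DMEM. Live cells were imaged by confocal microscopy at 30, 120 and 180 min and at 24 h. BFP was excited by a multiphoton laser at 760 nm, with emission collected at 390–480 nm. Read-out was Rev-dependent nucleolar co-localization of CRM1-EYFP.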

Data set [14] has as its system HeLa. Nature of the data set: Inhibition of Rev-BFP/CRM1Cys528Ser-EYFP mutant interaction in human HeLa cells assessed as Rev-BFP/CRM1Cys528Ser-EYFP nuclear colocalization at 25 nM after 2 hrs by fluorescence microscopy. The format is cell-based. The procedure, abridged:
as §4

Values after ≈ are worked out from the molar mass of the structure shown. Active and inactive are the calls of the source. The rule behind the calls is not given here.

Exportin-1 (Homo sapiens), sequence (O14980 whole entry): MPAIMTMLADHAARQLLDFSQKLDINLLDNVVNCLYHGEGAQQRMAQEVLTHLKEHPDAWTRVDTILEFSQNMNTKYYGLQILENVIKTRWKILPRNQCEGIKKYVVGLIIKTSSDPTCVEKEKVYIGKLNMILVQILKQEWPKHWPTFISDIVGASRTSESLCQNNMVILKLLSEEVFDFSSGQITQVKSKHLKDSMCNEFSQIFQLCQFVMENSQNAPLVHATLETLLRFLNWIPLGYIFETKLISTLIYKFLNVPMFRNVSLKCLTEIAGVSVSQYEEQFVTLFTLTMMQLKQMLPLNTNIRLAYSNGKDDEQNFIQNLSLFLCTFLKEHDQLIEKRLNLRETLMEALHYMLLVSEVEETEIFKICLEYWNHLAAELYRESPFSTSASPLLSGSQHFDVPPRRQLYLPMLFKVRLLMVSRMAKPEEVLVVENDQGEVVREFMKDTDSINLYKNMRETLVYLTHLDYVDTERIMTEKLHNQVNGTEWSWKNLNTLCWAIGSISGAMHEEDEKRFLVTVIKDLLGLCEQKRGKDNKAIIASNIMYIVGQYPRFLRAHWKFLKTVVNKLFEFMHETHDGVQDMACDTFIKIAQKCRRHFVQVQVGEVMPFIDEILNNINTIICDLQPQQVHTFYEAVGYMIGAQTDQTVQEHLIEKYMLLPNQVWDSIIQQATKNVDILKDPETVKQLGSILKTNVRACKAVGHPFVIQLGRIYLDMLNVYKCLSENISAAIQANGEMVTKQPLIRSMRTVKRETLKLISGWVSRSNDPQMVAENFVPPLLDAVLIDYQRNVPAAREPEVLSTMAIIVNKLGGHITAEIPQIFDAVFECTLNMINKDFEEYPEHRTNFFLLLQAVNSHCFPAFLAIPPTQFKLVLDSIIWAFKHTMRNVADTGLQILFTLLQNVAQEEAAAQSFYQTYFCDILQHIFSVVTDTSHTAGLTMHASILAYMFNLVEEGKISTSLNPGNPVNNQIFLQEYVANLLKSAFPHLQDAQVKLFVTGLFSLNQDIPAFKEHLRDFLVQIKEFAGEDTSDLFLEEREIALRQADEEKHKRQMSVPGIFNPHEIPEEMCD

Regarding `CCOC(=O)/C=C\n1nnc(-c2cccc(Cl)c2)n1`, the result in data set [1], in data set [2], in data set [5] and in [7] was Active. For the same compound, the outcome in [3] and in data set [10] was inactive. In addition, the Activity result in [4] is “Toxic”; in data set [8] it was “Toxic”; in data set [9], 94%. In addition, the EC50 in [6] turned out to be 0.2 µg/mL (≈ 0.718 µM).
Regarding `Cc1ccnc2c1NC(=O)c1cccnc1N2C1CC1`, the result in data set [6] was inactive.
Take `Clc1cccc(-c2nnn[nH]2)c1`: the result in data set [1], in [3], in data set [11], in data set [12], in data set [5] and in data set [6] was inactive. For the same compound, the outcome in data set [7] was inactive.
For `CCC(=C/[C@H](C)C/C=C/C(C)=C/[C@@H](C)C(=O)[C@@H](C)[C@H](O)[C@@H](C)C/C(C)=C/C(=O)O)/C=C/[C@@H]1OC(=O)C=C[C@@H]1C`, the result in data set [13] and in data set [14] was inactive.
For `CCOC(=O)/C=C/n1nnc(-c2cccc(Cl)c2)n1`, the result in [3] and in data set [11] was inactive. Besides, the results for the Activity entry in [4], in [8] and in data set [9] were “Toxic”, “Toxic” and 94%, respectively. In data set [5], the result was Active. For the same compound, the EC50 in [6] came out at 0.6 µg/mL (≈ 2.15 µM).
`CCOC(=O)C=Cn1ccnc1-c1ccccc1`: the outcome in data set [3], in [11], in data set [5] and in data set [7] was inactive.
For the compound `CCOC(=O)/C=C\n1nnc(-c2cc(Cl)ccc2N)n1`, the result in data set [3] was inactive. Also, the result in data set [11], in data set [5] and in data set [7] was Active.
Regarding `c1ccc(-c2nnn[nH]2)cc1`, the result in data set [3], in data set [11], in data set [5] and in data set [7] was inactive.
As to `Fc1cccc(-c2nnn[nH]2)c1`, the result in [3], in [11], in data set [5] and in data set [7] was inactive.
Take `CCOC(=O)/C=C\n1nnnc1-c1ccc(Cl)cc1`: the outcome in data set [3], in data set [11] and in data set [7] was inactive. Further, the result in data set [5] was Active.
On to `CCOC(=O)/C=C\n1nnnc1-c1cccc(Br)c1`, for which the outcome in data set [3], in [11], in data set [5] and in data set [7] was inactive.
As for `Nc1cc(Cl)ccc1-c1nnn[nH]1`, the outcome in data set [3], in [11], in [5] and in [7] was inactive.
Consider `Clc1ccccc1-c1nnn[nH]1`, for which the result in [3], in [11], in [5] and in data set [7] was inactive.

The term EC50 denotes the concentration giving half of the maximal effect.
